Source: PubChem BioAssay
HSP90 inh – blocks HSP90-mediated luciferase refolding in reticulocyte lysate | Rabbit reticulocyte lysate, luciferase refolding luminescence, 3 h | inhibition, % at 5.6 µM | 0.91% of 290,000 active | AID 1789;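 active = inhibition above the screen-wide mean plus 3 SD, computed separately per campaign, cut at about 16% in these data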;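 also: 0% = DMSO wells and 100% = 60 µM geldanamycin wells; inhibitors lower the luminescence because luciferase stays unfolded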
SENP8 block-1 – blocks the human protease SENP8; Q96LD8; inhibition, % at 10 µM; 1.2% of 330,000 active; purified SENP8, Z-RLRGG-aminoluciferin cleavage, luminescence; AID 2540; in the data active = inhibition above about 50%
SENP7 block – blocks the human protease SENP7; Q9BQF6; recombinant SENP7, Z-RLRGG-aminoluciferin luminescence, 40 min; inhibition, % at 5 µM; 1.5% of 330,000 active; AID 434973;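 active = inhibition above about 50% at the single test dose, limit read from the data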;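 also: plate controls were DMSO with enzyme for no effect and no enzyme buffer wells for full effect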
SENP6 block – inhibitors of human SENP6 protease; Q9GZR1; Recombinant SENP6 catalytic domain, aminoluciferin luminescence; inhibition, % at 10 µM; 1.8% of 330,000 active;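 active = inhibition above about 50% at the single tested dose, limit read from the data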;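 also: plate controls were DMSO wells with enzyme for no effect and DMSO wells lacking enzyme for full effect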
Target sequence (Q9GZR1 628-1112 limits assumed): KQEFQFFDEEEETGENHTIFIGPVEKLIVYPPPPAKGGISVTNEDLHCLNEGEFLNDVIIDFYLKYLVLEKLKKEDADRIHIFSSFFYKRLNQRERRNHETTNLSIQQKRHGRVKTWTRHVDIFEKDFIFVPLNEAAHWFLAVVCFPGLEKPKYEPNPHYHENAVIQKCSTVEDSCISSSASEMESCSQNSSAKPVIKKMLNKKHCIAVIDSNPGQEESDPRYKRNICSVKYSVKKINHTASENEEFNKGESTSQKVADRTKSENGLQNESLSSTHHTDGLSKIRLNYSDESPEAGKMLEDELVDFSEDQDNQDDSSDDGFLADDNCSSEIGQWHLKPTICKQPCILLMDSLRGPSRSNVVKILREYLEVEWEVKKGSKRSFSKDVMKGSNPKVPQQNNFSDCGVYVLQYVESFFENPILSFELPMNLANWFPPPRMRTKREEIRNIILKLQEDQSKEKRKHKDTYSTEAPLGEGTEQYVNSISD
SENP8 block-2 – inhibitors of human SENP8 protease. Q96LD8. recombinant SENP8, Nedd8 substrate fluorescence. inhibition, % at 20 µM. 0.64% of 360,000 active. AID 602440; in the data active = inhibition mostly above about 40%, no sharp cut-off; inactive = mostly below about 27%
SENP1 inh – inhibitors of human SENP1 SUMO protease catalytic domain; inhibition, % at 10 µM; recombinant SENP1 catalytic domain, CyPet-SUMO1-YPet FRET cleavage; Q9P0U3; 0.21% of 360,000 active;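 active = inhibition at least 30% at 10 µM, raw YFP signal under a set limit, fluorescence ratio 0.5 to 1.5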;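 also: 0% = enzyme with DMSO and 100% = no enzyme wells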
Target sequence (Q9P0U3 419-644 limits assumed): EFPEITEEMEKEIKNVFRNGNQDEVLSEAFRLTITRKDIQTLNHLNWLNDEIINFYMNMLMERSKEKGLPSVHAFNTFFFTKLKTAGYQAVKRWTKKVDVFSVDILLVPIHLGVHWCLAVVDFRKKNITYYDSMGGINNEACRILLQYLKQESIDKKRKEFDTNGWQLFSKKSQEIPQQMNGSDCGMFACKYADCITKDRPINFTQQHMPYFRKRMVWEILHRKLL
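Assay system: hSENP1 catalytic domain, recombinant. Amount: SENP1 enzyme, 20 pM final. Schedule: 50 min reaction, RT, dark. Technique: FRET, CFP and YFP emission. Control set: no-enzyme wells low, DMSO-plus-enzyme wells high control.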
HSP90 confirm – confirmation of HSP90 inhibitors; shares compounds with HSP90 inh; rabbit reticulocyte lysate, luciferase refolding luminescence, 3 h; inhibition, % at 5.9 µM; 64% of 2,300 active; in the data active = inhibition above about 18%;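 also: 0% = vehicle wells and 100% = reference inhibitor wells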
luciferase ctr – counter-screen for HSP90 inhibitors: inhibitors of firefly luciferase. shares compounds with HSP90 inh. purified native firefly luciferase, luminescence. AID 1847. 48% of 2,300 active. inhibition, % at 5.9 µM;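 active = inhibition above the mean inhibition of all tested sample wells plus 3 SD, cut at about 10% in these data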;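 also: 0% = DMSO with luciferase and 100% = wells lacking luciferase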
SENP8 conf-1 – confirmation of human SENP8 protease inhibitors; AID 488912; inhibition, % at 12.5 µM; shares compounds with SENP7 block; Recombinant SENP8, Z-RLRGG-aminoluciferin luminescence, 60 min; 40% of 6,200 active;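 active = mean inhibition across replicates above about 50%, limit read from the data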
SENP6 conf – confirmation of human SENP6 protease inhibitors; recombinant SENP6, Z-RLRGG-aminoluciferin luminescence; shares compounds with SENP7 block; 58% of 6,200 active; AID 488915; inhibition, % at 12.5 µM
SENP7 conf – human SENP7 inhibition, confirmed. shares compounds with SENP7 block. AID 488917. 69% of 6,200 active. inhibition, % at 12.5 µM. recombinant SENP7, Z-RLRGG-aminoluciferin luminescence, 40 min
Casp3 select – inhibits human caspase-3 in SENP selectivity test; shares compounds with SENP7 block; purified caspase-3, Z-DEVD-aminoluciferin luminescence, 60 min; inhibition, % at 12.5 µM; 60% of 6,200 active; AID 488918;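 active = mean inhibition above about 50%, limit read from the data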;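 also: plate controls were enzyme with DMSO for no effect and wells without caspase-3 for full effect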
SENP luc ctr – counter-screen for SENP inhibitors: luminescence interference; shares compounds with SENP7 block; Pre-incubated SENP8/Z-RLRGG-aminoluciferin, luciferase luminescence interference; inhibition, % at 12.5 µM; 39% of 6,200 active; AID 488919;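 active = mean inhibition above about 50% when retested at one dose, limit read from the data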;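 also: plate controls were DMSO wells with completed reaction for no effect and substrate without enzyme for full effect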
SENP8 conf-2 – SENP8 (human) inhibition, single concentration confirmation | shares compounds with SENP8 block-2 | purified SENP8, Nedd8-AMC/pro-Nedd8 cleavage fluorescence, 30 min | inhibition, % at 25 µM | 15% of 1,400 active; in the data active = inhibition mostly above about 39%, no sharp cut-off; inactive = mostly below about 34%
* = called active by the depositor; nt = not tested or not shown. Rows were chosen to be rich in hits. Some 2.9% of all compounds tested hit in one or more screens of this group.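 The calls were made as follows, unless noted: active = mean inhibition above about 50% in the one-dose retest (limit read from the data); inactive = the rest.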

SMILES	HSP90 inh	SENP8 block-1	SENP7 block	SENP6 block	SENP8 block-2	SENP1 inh	HSP90 confirm	luciferase ctr	SENP8 conf-1	SENP6 conf	SENP7 conf	Casp3 select	SENP luc ctr	others
Cc1ccc(/C=C2\SC(=S)N(CCC(=O)NNC(=O)c3ccc(O)cc3)C2=O)cc1	-1.0	-8.1	-3.8	3.0	22.8	0.8	nt	nt	nt	nt	nt	nt	nt
CCc1nnc(N/N=C/c2ccc(N3CCC(C)CC3)c([N+](=O)[O-])c2)n1N	21.1*	0.4	19.2	-17.2	62.0*	1.7	-2.4	-1.3	nt	nt	nt	nt	nt	SENP8 conf-2=43.1*
Cc1ccc(C)c(C(=O)Cn2c(NCCO)nc3ccccc32)c1	-3.6	-5.4	-4.8	-37.6	15.4	2.4	nt	nt	nt	nt	nt	nt	nt
CN(C(=O)CN1C(=O)NC(c2ccccc2)(c2ccccc2)C1=O)C1CCS(=O)(=O)C1 (stereo not given)	nt	6.0	3.1	4.1	20.8	-1.5	nt	nt	nt	nt	nt	nt	nt
CC1CCN(S(=O)(=O)c2ccc3ncn(CC(=O)N4CCN(C)CC4)c(=O)c3c2)CC1	-2.3	3.4	3.7	19.3	9.4	2.3	nt	nt	nt	nt	nt	nt	nt
C[C@H]1CN([C@@H](C)CO)C(=O)c2cc(Br)cnc2O[C@H]1CN(C)C(=O)C1CCC1	nt	nt	nt	nt	5.3	2.9	nt	nt	nt	nt	nt	nt	nt
COC(=O)CN(C)C(=O)c1ccc2nc(Cc3cccc(Cl)c3)oc2c1	-5.9	-5.3	-12.3	-0.8	19.7	2.2	nt	nt	nt	nt	nt	nt	nt
O=C(Nc1ccc2c(c1)OCO2)c1ccc(Cl)cc1Cl	24.1*	55.2*	72.4*	52.0*	11.7	0.6	37.2*	22.1*	36.5	55.8*	86.0*	68.6*	64.5*
Cc1ccc(C)c(C(=O)COC(=O)c2cccc(N3C(=O)c4c(C)nc5ccccc5c4C3=O)c2)c1	26.7*	3.7	4.8	2.5	41.7*	1.0	13.8	-3.0	nt	nt	nt	nt	nt	SENP8 conf-2=14.3
N#CC(C#N)=c1ccc2c(c1)NC1(CCCCC1)N=2	51.7*	18.2	8.9	15.4	41.7*	-3.8	6.8	1.0	nt	nt	nt	nt	nt	SENP8 conf-2=24.1*
O=C(Nc1ccc2c(c1)OCCO2)c1ccc(Cl)cc1Cl	33.2*	49.3	66.6*	71.3*	5.7	0.0	39.8*	30.2*	70.0*	66.1*	86.7*	69.9*	64.8*
O=C1C(Cl)=C(NCc2cccnc2)C(=O)c2ccccc21	18.2*	30.2	29.7	59.7*	86.4*	7.5	4.8	-3.3	47.3	71.9*	26.6	66.0*	2.8
COc1ccc(/C=N/Nc2nnc(C)n2N)cc1OC	18.7*	-5.4	-0.5	10.5	41.3*	1.6	1.2	-7.4	nt	nt	nt	nt	nt	SENP8 conf-2=18.4
CN=c1scc(-c2ccc(F)cc2)n1/N=C/c1ccc(O)c(O)c1	19.7*	46.4	11.7	61.8*	-31.0	-9.6	42.4*	18.8*	74.7*	71.8*	85.8*	39.1	60.2*
Cc1cccc2nc(-c3cccnc3)c(Nc3ccccc3)n12	1.6	1.6	-1.2	-11.3	-256.4	-0.3	nt	nt	nt	nt	nt	nt	nt
CC(=O)Nc1ccc(NC(=O)/C=C/c2ccccc2)cc1	1.7	2.2	-9.7	-2.3	6.7	-0.5	nt	nt	nt	nt	nt	nt	nt
COC(=O)/C(=C\c1c(OC)cc(OC)cc1OC)C(=O)c1ccc2c(c1)OCO2	nt	-10.7	-3.7	-16.0	16.5	1.8	nt	nt	nt	nt	nt	nt	nt
O=C(Nc1ccc(N2CCOCC2)cc1)C1CCN(S(=O)(=O)Cc2ccccc2)CC1	25.3*	2.7	2.1	-10.6	40.2*	0.8	0.4	-5.1	nt	nt	nt	nt	nt	SENP8 conf-2=6.8
Nn1cnnc1N/N=C/c1ccc(Cl)c([N+](=O)[O-])c1	46.3*	-6.9	-3.6	-7.8	65.6*	1.5	-3.3	-6.1	nt	nt	nt	nt	nt	SENP8 conf-2=63.8*
N#Cc1cc2ccc(N3CCOCC3)cc2cc1C#N	17.9*	88.5*	-6.9	90.9*	-280.1	-28.9	-1.1	-10.6	15.1	22.0	3.4	4.1	-2.1
Cc1nc(Nc2nc3ccccc3o2)nc2c1CCC2	17.2*	39.4	71.8*	76.9*	13.1	0.6	50.1*	43.3*	32.7	59.5*	85.9*	75.1*	8.2
O=S(=O)(Cc1ccccc1)NCc1cccnc1	1.1	8.7	3.1	-7.1	-3.4	0.5	nt	nt	nt	nt	nt	nt	nt
CCC(CO)Oc1cc(NCc2ccc(C)cc2)c2ncn(C(C)C)c2c1 (stereo not given)	nt	-6.0	-6.7	-9.3	24.0	-27.6	nt	nt	nt	nt	nt	nt	nt
C[C@H]1CN([C@@H](C)CO)C(=O)CCCn2nncc2CO[C@@H]1CN(C)C(=O)c1ccc2ccn(C)c2c1	nt	nt	nt	nt	-34.7	-1.0	nt	nt	nt	nt	nt	nt	nt
COc1ccccc1NC(=O)C(=O)c1cn(CC(=O)N2CCOCC2)c2ccccc12	21.3*	46.7	55.7*	51.9*	12.6	3.3	-1.2	-22.6	8.8	40.4	16.6	10.3	1.6
SMILES	HSP90 inh	SENP8 block-1	SENP7 block	SENP6 block	SENP8 block-2	SENP1 inh	HSP90 confirm	luciferase ctr	SENP8 conf-1	SENP6 conf	SENP7 conf	Casp3 select	SENP luc ctr	others
CCN(c1ccccc1)c1nc(=O)c2cccnc2s1	5.2	2.9	5.9	9.1	-11.0	0.1	nt	nt	nt	nt	nt	nt	nt
CCOC(=O)c1cnc(Nc2nc3ccccc3o2)nc1C	18.0*	79.6*	95.1*	83.8*	-0.5	1.1	86.1*	75.0*	74.5*	75.2*	98.8*	92.7*	33.9
O=[N+]([O-])c1cccc(N=Nc2ccc(O)cc2O)c1	nt	nt	nt	nt	37.0	3.1	nt	nt	nt	nt	nt	nt	nt
CC1CC(C)CN(CCCCOc2ccc([N+](=O)[O-])cc2)C1 (stereo not given)	0.2	-0.5	3.8	8.5	8.6	3.0	nt	nt	nt	nt	nt	nt	nt
CC(=O)NC(c1ccccc1)c1cccnc1 (stereo not given)	4.2	-2.0	2.7	-0.2	7.9	2.4	nt	nt	nt	nt	nt	nt	nt
CC(=O)c1ccc(NC(=O)C(C)OC(=O)C2CCN(c3ccc(C(F)(F)F)cn3)CC2)cc1 (stereo not given)	nt	3.4	1.3	-9.4	-25.1	0.5	nt	nt	nt	nt	nt	nt	nt
CC1(C(=O)NCCN2CCOCC2)C=CC2(CCCCC2)N1C(=O)c1ccccc1 (stereo not given)	0.9	-0.9	-6.9	-1.3	14.0	0.8	nt	nt	nt	nt	nt	nt	nt
Oc1cccc(-c2nc3ccccc3s2)c1	23.8*	91.6*	95.4*	96.4*	-142.3	-1.3	49.9*	34.1*	-23.1	94.9*	101.5*	87.1*	95.2*
